# This is a sample that favours compounds with a hit; in the whole collection about 1.9% have one here.
# Tb MetRS inh = Trypanosoma brucei MetRS inhibition. purified T. brucei MetRS, ATP depletion, Kinase-Glo luminescence. inhibition, % at 11.9 µM. 360,000 compounds, 0.4% hits. AID 624268;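 active = inhibition above a per-plate cutoff of the control wells' mean inhibition plus 3 SD, cut at about 5.5% in these data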;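 note: 0% = DMSO wells median and 100% = median of wells with control inhibitor compound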
#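 Test system – parasite MetRS enzyme · Reagent – substrates ATP, L-methionine and bulk Escherichia coli tRNA · Doses – 11.9 µM compound single dose, 0.9% DMSO · Times – 15 min enzyme-compound preincubation, 2 h reaction, 10 min detection, 25 °C · Signal – Kinase-Glo luminescence, ATP depletion format · Controls – DMSO-only wells as low control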
# HGIII-sPLA2 inh = Inhibits HGIII-sPLA2 liposome hydrolysis, primary screen; Q9NZ20; inhibition, % at 12.2 µM; 370,000 compounds, 0.56% hits; QFRET BODIPY PC-A2 liposome hydrolysis, fluorescence;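 active = inhibition above mean plus 3 SD of compounds lying within the high and low control bounds, cut at about 19% in these data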;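 note: 0% = median of test compound wells and 100% = no enzyme DMSO wells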
# PLCb3 inh = inhibitors of human phospholipase C beta3 | Q01970 | Purified PLC-beta3, fluorogenic substrate, fluorescence | inhibition, % at 12.2 µM | 370,000 compounds, 0.18% hits; in the data active = inhibition above about 11%;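 note: 0% = median of compound wells on plate and 100% = full blocker control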
# Target sequence (Q01970 whole entry, looked up): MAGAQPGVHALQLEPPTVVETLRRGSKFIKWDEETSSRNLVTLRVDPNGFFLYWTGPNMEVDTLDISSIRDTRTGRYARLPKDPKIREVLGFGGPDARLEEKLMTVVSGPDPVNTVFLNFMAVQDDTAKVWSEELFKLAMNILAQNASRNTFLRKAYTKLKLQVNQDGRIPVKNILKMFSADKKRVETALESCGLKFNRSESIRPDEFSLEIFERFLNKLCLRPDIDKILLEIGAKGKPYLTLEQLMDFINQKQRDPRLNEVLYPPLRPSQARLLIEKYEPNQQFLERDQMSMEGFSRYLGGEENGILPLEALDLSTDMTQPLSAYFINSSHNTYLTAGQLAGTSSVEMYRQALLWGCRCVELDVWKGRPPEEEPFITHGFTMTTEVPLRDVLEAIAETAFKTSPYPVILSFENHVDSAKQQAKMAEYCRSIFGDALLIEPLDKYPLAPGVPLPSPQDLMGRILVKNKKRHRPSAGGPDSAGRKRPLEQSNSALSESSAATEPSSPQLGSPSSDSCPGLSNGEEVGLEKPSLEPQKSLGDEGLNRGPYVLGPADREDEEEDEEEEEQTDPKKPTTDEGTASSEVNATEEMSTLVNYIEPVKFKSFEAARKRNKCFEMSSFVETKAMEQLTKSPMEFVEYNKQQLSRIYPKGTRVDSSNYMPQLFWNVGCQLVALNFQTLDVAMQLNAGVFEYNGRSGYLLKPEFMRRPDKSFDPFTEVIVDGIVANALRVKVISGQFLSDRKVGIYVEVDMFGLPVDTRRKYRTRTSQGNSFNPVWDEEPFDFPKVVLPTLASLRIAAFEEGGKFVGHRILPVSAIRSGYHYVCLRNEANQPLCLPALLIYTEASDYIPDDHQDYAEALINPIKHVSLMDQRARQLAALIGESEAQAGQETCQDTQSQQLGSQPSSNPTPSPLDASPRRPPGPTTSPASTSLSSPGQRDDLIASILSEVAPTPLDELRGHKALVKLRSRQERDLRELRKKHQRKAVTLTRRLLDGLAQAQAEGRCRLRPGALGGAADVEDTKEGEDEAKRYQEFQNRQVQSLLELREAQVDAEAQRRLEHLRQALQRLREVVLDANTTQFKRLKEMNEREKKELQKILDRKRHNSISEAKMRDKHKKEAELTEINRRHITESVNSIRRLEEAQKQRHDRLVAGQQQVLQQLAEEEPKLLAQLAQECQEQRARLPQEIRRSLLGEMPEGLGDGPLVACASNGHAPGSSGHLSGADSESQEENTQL
# PLC-gamma1 inh = inhibitors of human phospholipase C gamma1. P19174. purified PLC-gamma1, fluorogenic substrate, fluorescence. inhibition, % at 12.2 µM. 370,000 compounds, 0.84% hits. AID 720700; in the data active = inhibition above about 9.5%
# TbMetRS confirm = confirmation of Trypanosoma brucei MetRS inhibitors; shares compounds with Tb MetRS inh; T. brucei MetRS enzyme, luminescence (ATP depletion); inhibition, % at 11.9 µM; 1,400 compounds, 93% hits; AID 624412; in the data active = inhibition above about 7%
# Jurkat cytotox = Jurkat T cell cytotoxicity for MetRS hits | shares compounds with Tb MetRS inh | Jurkat cells viability, ATP luminescence | 1,400 compounds, 12% hits | inhibition, % at 8.3 µM; in the data active = inhibition above about 15%;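 note: 0% = vehicle and 100% = reference inhibitor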
# Tb MetRS inh FP = inhibits T. brucei methionyl tRNA synthetase in orthogonal FP test; purified T. brucei MetRS, fluorescence polarization; inhibition, % at 11.9 µM; shares compounds with Tb MetRS inh; 1,400 compounds, 44% hits; in the data active = inhibition above about 17%;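 note: 0% = vehicle wells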
# Starred values were filed as active, the others as inactive; . = no result shown.
SMILES,Tb MetRS inh,HGIII-sPLA2 inh,PLCb3 inh,PLC-gamma1 inh,others
Fc1ccc(F)c(CNc2ncnc3cc(Cl)ccc23)c1,7.3*,-2.5,-4.7,0.6,TbMetRS confirm=21.3*;Jurkat cytotox=13.8;Tb MetRS inh FP=9.9
COc1cc(C=c2c3ccccc3n3c2cc(-c2ccccc2)[n+]3C)cc(OC)c1OC,-0.1,13.7,-188.1,-127.8,
COC(=O)[C@@H]1C[C@@]2(c3ccccc3)c3ccccc3N(S(=O)(=O)c3ccccc3)[C@H]2N1C(=O)CNC1CCCCC1,.,-11.9,3.7,4.9,
Cc1cc(N2CCNC[C@H]2C)ccc1N1CCS(=O)(=O)CC1,.,5.2,0.7,-1.2,
Nc1ccc(N=Nc2ccccc2)c(N)n1,-0.9,23.0*,-7.8,-3.3,
Cc1ccc(NC(=O)N2CCC(c3nc4ccc(Cl)cc4[nH]3)CC2)cc1F,.,-15.9,-0.8,0.1,
COc1ccc(CCN2C(=S)N(C)C(=O)C2CC(=O)Nc2ccc(F)cc2)cc1 (stereo not given),57.7*,-44.1,-7.4,1.5,TbMetRS confirm=80.8*;Jurkat cytotox=5.5;Tb MetRS inh FP=50.8*
O=C(Nc1ccc(C(F)(F)F)cc1)OC1CCC12CCCCC2 (stereo not given),.,8.6,1.2,0.6,
Cc1ccccc1CN1C(=O)CSCC1(C)C(=O)NCc1ccccc1 (stereo not given),0.1,-6.2,3.1,1.7,
COc1ccc(CC(=O)OCC(=O)Nc2ccc(Br)cc2)cc1,11.0*,-10.6,1.1,-1.9,TbMetRS confirm=30.9*;Jurkat cytotox=-9.1;Tb MetRS inh FP=25.0*
COc1ccc(Cc2n[nH]c(=S)n2NC(=O)Nc2ccc(Cl)c(Cl)c2)cc1,36.9*,-15.1,-7.0,-0.5,TbMetRS confirm=50.4*;Jurkat cytotox=8.0;Tb MetRS inh FP=31.5*
CC1CCN(CCCCOc2cccc(Br)c2)CC1,-0.5,2.6,1.1,2.5,
Cc1c(NS(=O)(=O)c2cc(C(=O)NCc3cccc(Cl)c3)ccc2Cl)c(=O)n(-c2ccccc2)n1C,10.6*,-38.6,-1.6,-4.9,TbMetRS confirm=33.8*;Jurkat cytotox=-0.4;Tb MetRS inh FP=24.4*
CCCCNC(=S)Nc1ccc2nc3n(c(=O)c2c1)CCCCC3,-0.1,18.3,-0.4,1.5,
COc1ccccc1NC(=S)N(CCCN1CCOCC1)Cc1cn(C)c2ccccc12,-0.8,4.7,-0.9,0.2,
O=C(NCc1nc2ccccc2[nH]1)c1cccc(S(=O)(=O)N2CCOCC2)c1,64.6*,4.2,-5.0,0.2,TbMetRS confirm=94.1*;Jurkat cytotox=6.5;Tb MetRS inh FP=57.5*
CCn1c(SCC(=O)NN=Cc2cc(OC)ccc2OC)nnc1-c1ccc(OC)cc1,.,-3.6,-52.2,-39.6,
CCN(C(=O)CSc1nc2ccc(Cl)cc2[nH]1)C1CCS(=O)(=O)C1 (stereo not given),5.7*,1.1,3.4,0.3,TbMetRS confirm=22.7*;Jurkat cytotox=-4.7;Tb MetRS inh FP=6.3
COC(=O)c1sc(-c2ccc(Cl)cc2)cc1NC(=O)COCC(=O)O,38.3*,-13.2,-14.4,-5.7,TbMetRS confirm=37.0*;Jurkat cytotox=8.0;Tb MetRS inh FP=24.8*
COc1ccc(CCC(=O)NCCc2nc3ccccc3[nH]2)cc1,9.4*,-8.8,-5.3,0.8,TbMetRS confirm=16.4*;Jurkat cytotox=-4.1;Tb MetRS inh FP=0.6
CC(=O)c1ccc(-n2c(-c3cc(-c4ccco4)[nH]n3)n[nH]c2=S)cc1,-0.1,0.5,0.0,1.4,
O=C(NCc1cc(Cl)cc(Cl)c1)c1csc([C@@H]2O[C@H](CO)[C@H](O)[C@H](O)[C@H]2O)n1,8.7*,12.6,-1.0,0.7,TbMetRS confirm=31.0*;Jurkat cytotox=-8.2;Tb MetRS inh FP=6.8
Nc1c(Cl)ncnc1Nc1ccc(C(=O)O)cc1,45.7*,9.1,-8.8,-4.7,TbMetRS confirm=73.9*;Jurkat cytotox=-7.0;Tb MetRS inh FP=46.3*
O=C(Nc1cccc(-c2nc3ccccc3[nH]2)c1)c1ccco1,5.7*,-3.5,0.3,-1.0,TbMetRS confirm=8.8*;Jurkat cytotox=6.6;Tb MetRS inh FP=15.5
O=C(NCc1cc(Cl)cc(Cl)c1)c1ccc2sc([C@@H]3O[C@H](CO)[C@H](O)[C@H](O)[C@H]3O)nc2c1,17.7*,-3.1,-10.0,3.3,TbMetRS confirm=51.0*;Jurkat cytotox=-3.2;Tb MetRS inh FP=27.0*
SMILES,Tb MetRS inh,HGIII-sPLA2 inh,PLCb3 inh,PLC-gamma1 inh,others
Clc1cccc(CNc2nc(-c3cccnc3)nc3ccccc23)c1,18.0*,-9.7,-24.3,-8.2,TbMetRS confirm=39.8*;Jurkat cytotox=11.8;Tb MetRS inh FP=28.4*
CCOC(=O)N1CCC(Nc2c(Nc3ccc(F)cc3)c(=O)c2=O)CC1,36.2*,6.2,0.7,-4.1,TbMetRS confirm=76.6*;Jurkat cytotox=12.5;Tb MetRS inh FP=40.3*
Brc1ccc(CN2CCN(Cc3c[nH]c4ccccc34)CC2)cc1,11.0*,-26.1,-8.6,2.4,TbMetRS confirm=41.9*;Jurkat cytotox=13.3;Tb MetRS inh FP=17.5*
CCCCCN1CCCCC(NC(=O)c2ccc(F)c(F)c2)C1=O (stereo not given),.,1.6,0.6,-1.7,
COc1ccc(C(=O)Nc2ccc3c(c2)nc(CN2CCCC2)n3C)cc1,-0.4,1.4,-19.3,-10.3,
O=C(CN1C2=NCCCN2c2ccccc21)c1ccc(Cl)cc1Cl,12.0*,-24.2,4.9,1.7,TbMetRS confirm=27.8*;Jurkat cytotox=11.5;Tb MetRS inh FP=12.6
COc1ccc(/C=N/NS(=O)(=O)c2ccccc2)cc1OC(=O)c1ccc(C)cc1,-1.2,-58.3,0.0,5.2,
Cc1ccccc1Cn1cc(CN2[C@H](CC(C)C)COc3cc(Br)ccc3S2(=O)=O)nn1,.,-0.3,-0.8,-1.7,
COc1ccc(CCNC(=O)CCc2nc3ccccc3[nH]2)cc1OC,8.3*,2.9,-4.9,1.1,TbMetRS confirm=10.9*;Jurkat cytotox=1.8;Tb MetRS inh FP=6.1
COc1ccc(OCCC(=O)OCC(=O)Nc2ccc(Br)cc2)cc1,16.6*,-8.0,3.4,3.2,TbMetRS confirm=17.8*;Jurkat cytotox=3.4;Tb MetRS inh FP=11.5
N=c1c(-c2nc3ccccc3[nH]2)cc(C(=O)c2ccco2)nn1-c1ccccc1,0.3,24.5*,-16.6,-15.6,
COc1cccc(CNC(=O)[C@H]2CCCN2C(=O)[C@H]2CCCN2C(=O)c2cccc(F)c2)c1,.,3.1,5.0,3.4,
COCCCNC(=O)C[C@H]1C(=O)N(Cc2ccc(OC)cc2)C2=CCCCC[C@@]21C(=O)OC,.,0.9,3.0,7.0,
Cc1ccc(C2=NS(=O)(=O)N(C)C(C(=O)NCc3ccccc3)=C2)cc1,4.7,-10.5,-12.8,-10.1,
O=C(CSc1nnc(-c2ccco2)n1-c1ccc(Cl)cc1)Nc1ccc(S(=O)(=O)Nc2nccs2)cc1,.,-35.5,4.4,5.4,
O=C(NNC(=S)Nc1ccc(F)c(Cl)c1)c1ccccc1Br,-0.5,25.7*,-0.6,-1.6,
COc1ccc(CN2C(=O)CSCCC2(C)c2nnnn2-c2c(C)cccc2C)cc1 (stereo not given),.,9.3,-1.4,-0.2,
O=C(CSc1nc2ccccc2[nH]1)NC1CCCC1,1.1,-3.1,1.4,1.8,
CNC(=S)NNC(=O)CSCc1c(Cl)cccc1Cl,0.0,7.6,-6.7,-2.2,
O=C(NCc1cccnc1)C(=O)c1c[nH]c2ccccc12,0.7,1.9,6.2,1.4,
C[C@H]1C=C(C(=O)NCc2nc3ccccc3[nH]2)O[C@@H](OCCCCO)C1,14.0*,8.9,-10.5,-1.4,TbMetRS confirm=54.1*;Jurkat cytotox=0.2;Tb MetRS inh FP=27.1*
COc1cccc(CC(=O)Nc2nc3ccccc3[nH]2)c1,6.0*,4.3,-1.4,-0.9,TbMetRS confirm=13.7*;Jurkat cytotox=-0.5;Tb MetRS inh FP=6.9
C[C@@H](N)P(=O)(O)C[C@H](Cc1ccccc1)C(=O)O,.,8.9,-1.8,3.3,
